From PMC5060091 (ChemMedChem, 2016)
In brackets after ≈: the same amount, converted by molar mass. Several values for one entry are separate records, joined by “and”; a condition that tells them apart may be missing. Equal entries are not always repeated. Where two headings read alike, the source gives them in different places.

Experiments:
[1] = tested on: C. albicans ATCC MYA-2310(S); details: strain E; azoles; previously reported; cited from earlier work
[2] = tested on: C. albicans ATCC MYA-1237(R); details: strain F; azoles; previously reported; cited from earlier work
[3] = tested on: Aspergillus nidulans ATCC 38163; details: strain L; previously reported; cited from earlier work
[4] = tested on: Candida albicans ATCC 10231; details: strain A; azoles; previously reported; cited from earlier work
[5] = tested on: C. albicans ATCC MYA-2876(S); details: strain C; azoles; previously reported; cited from earlier work
[6] = tested on: C. albicans ATCC 64124; details: strain B; azoles; previously reported; cited from earlier work
[7] = tested on: C. albicans ATCC 90819(R); details: strain D; azoles; previously reported; cited from earlier work
[8] = tested on: Aspergillus flavus ATCC MYA-3631; test: MIC, broth dilution, strain K; type: cell-based; details: for MIC: Aspergillus flavus
[9] = tested on: Aspergillus terreus ATCC MYA-3633; test: MIC, broth dilution, strain M; type: cell-based; details: for MIC: Aspergillus terreus
[10] = tested on: C. albicans ATCC MYA-1003(R); details: strain G; azoles; previously reported; cited from earlier work
[11] = tested on: C. albicans ATCC 90819(R); test: MIC, broth dilution, strain D; type: cell-based, Candida albicans; details: for MIC: Candida albicans
Procedure, shortened: (§1)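 Broth dilution MIC assay on the Candida panel: C. albicans strains A–G, C. glabrata (H), C. krusei (I) and C. parapsilosis (J). Test compounds were delivered in DMSO, with DMSO kept below 1% in the assay. The MIC is reported in µg/mL, with µM in parentheses. Reference antifungals (a polyene and four azoles) were run alongside.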

[12] = tested on: C. albicans ATCC MYA-1237(R); test: MIC, broth dilution, strain F; type: cell-based, Candida albicans; details: for MIC: Candida albicans
Procedure, shortened: as §1

[13] = tested on: C. albicans ATCC MYA-1003(R); test: MIC, broth dilution, strain G; type: cell-based, Candida albicans; details: for MIC: Candida albicans
Procedure, shortened: as §1

[14] = tested on: Candida albicans ATCC 10231; test: MIC, broth dilution, strain A; type: cell-based; details: for MIC: Candida albicans
Procedure, shortened: as §1

[15] = tested on: C. albicans ATCC MYA-2310(S); test: MIC, broth dilution, strain E; type: cell-based, Candida albicans; details: for MIC: Candida albicans
Procedure, shortened: as §1

[16] = tested on: Aspergillus strains (K–M); test: MIC against Aspergillus strains; type: cell-based; details: read-out: MIC values against Aspergillus strains
[17] = tested on: C. albicans ATCC MYA-2876(S); test: MIC, broth dilution, strain C; type: cell-based, Candida albicans; details: for MIC: Candida albicans
Procedure, shortened: as §1

[18] = tested on: C. albicans ATCC 64124; test: MIC, broth dilution, strain B; type: cell-based, Candida albicans; details: for MIC: Candida albicans
Procedure, shortened: as §1

[19] = tested on: Aspergillus nidulans ATCC 38163; test: MIC, broth dilution, strain L; type: cell-based; details: for MIC: Aspergillus nidulans
[20] = tested on: murine red blood cells (mRBCs); details: data previously presented; cited from earlier work
[21] = tested on: Candida glabrata ATCC 2001; test: MIC, broth dilution, strain H; type: cell-based; details: compounds 1–4n and AmB
Procedure, shortened: as §1

[22] = tested on: Candida strains (A–J); test: MIC against panel of Candida strains; type: cell-based
Procedure, shortened: as §1

[23] = tested on: C. albicans ATCC 10231 (strain A); test: ROS induction assay; type: cell-based, Candida albicans; details: 1× and 2× MIC, 1-h treatment; H2O2 1 mM
Procedure, shortened: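 C. albicans ATCC 10231 cells were incubated 1 h at 37 °C with test compound at 1× or 2× MIC, with no drug (negative control), or with 1 mM H₂O₂ (positive control). DCFH-DA (40 µg/mL) was then added. ROS were detected and imaged by fluorescence microscopy.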

[24] = tested on: Candida krusei ATCC 6258; test: MIC, broth dilution, strain I; type: cell-based; details: compounds 1–4n and AmB
Procedure, shortened: as §1

[25] = tested on: C. albicans ATCC 64124 (strain B); test: Time-kill assay; type: cell-based, Candida albicans
[26] = tested on: Candida parapsilosis ATCC 22019; test: MIC, broth dilution, strain J; type: cell-based; details: compounds 1–4n and AmB
Procedure, shortened: as §1

[27] = read-out: MIC (MIC-0) in µM (parentheses)
[28] = read-out: MIC (MIC-2) in µM (parentheses)
[29] = strain D, compounds 1–4n and AmB
[30] = strain F, compounds 1–4n and AmB
[31] = strain G, compounds 1–4n and AmB
[32] = strain A, compounds 1–4n and AmB
[33] = strain E, compounds 1–4n and AmB
[34] = strain C, compounds 1–4n and AmB

In the case of CCC(C)n1ncn(-c2ccc(N3CCN(c4ccc(OCC5COC(Cn6cncn6)(c6ccc(Cl)cc6Cl)O5)cc4)CC3)cc2)c1=O (stereo not shown) [ITC, itraconazole], the “MIC (MIC-2)” value [1] is listed as 31.2 µg/mL (≈ 44.2 µM), the “MIC (MIC-2) in µM (parentheses)” value [1] is listed as 44.2 µM (≈ 31.2 µg/mL) and the “MIC (MIC-2)” value [2] is listed as 31.2 µg/mL (≈ 44.2 µM). The “MIC (MIC-2) in µM (parentheses)” value [2] was 44.2 µM (≈ 31.2 µg/mL), the “MIC (MIC-0)” value [3] was 0.195 µg/mL (≈ 0.276 µM) and the “MIC (MIC-0) in µM (parentheses)” value [3] was 0.28 µM (≈ 0.198 µg/mL). For the same compound, the “MIC (MIC-2)” value [4] was 0.5 µg/mL (≈ 0.709 µM), the “MIC (MIC-2) in µM (parentheses)” value [4] was 0.71 µM (≈ 0.501 µg/mL) and the “MIC (MIC-2)” value [5] was 7.8 µg/mL (≈ 11.1 µM). The “MIC (MIC-2) in µM (parentheses)” value [5] was 11.1 µM (≈ 7.83 µg/mL), the “MIC (MIC-2)” value [6] was over 62.5 µg/mL and the “MIC (MIC-2) in µM (parentheses)” value [6] was over 88.6 µM. For the same compound, the “MIC (MIC-2)” value [7] was 31.2 µg/mL (≈ 44.2 µM), the “MIC (MIC-2) in µM (parentheses)” value [7] was 44.2 µM (≈ 31.2 µg/mL) and the MIC ([8]; read-out: MIC (MIC-0)) was 0.48 µg/mL. The MIC [8, 27] was 0.68 µM, the MIC ([9]; read-out: MIC (MIC-0)) was 0.975 µg/mL and the MIC [9, 27] was 1.38 µM. For the same compound, the “MIC (MIC-2)” value [10] was 31.2 µg/mL (≈ 44.2 µM) and the “MIC (MIC-2) in µM (parentheses)” value [10] was 44.2 µM (≈ 31.2 µg/mL).

In the case of CC[C@@H]([C@H](C)O)n1ncn(-c2ccc(N3CCN(c4ccc(OC[C@@H]5CO[C@@](Cn6cncn6)(c6ccc(F)cc6F)C5)cc4)CC3)cc2)c1=O [POS, posaconazole], the “MIC (MIC-2)” value [1] is listed as 31.2 µg/mL (≈ 44.5 µM), the “MIC (MIC-2) in µM (parentheses)” value [1] is listed as 44.5 µM (≈ 31.2 µg/mL) and the “MIC (MIC-2)” value [2] is listed as 15.6 µg/mL (≈ 22.3 µM). For the same compound, the “MIC (MIC-2) in µM (parentheses)” value [2] was 22.3 µM (≈ 15.6 µg/mL), the “MIC (MIC-0)” value [3] was 0.195 µg/mL (≈ 0.278 µM) and the “MIC (MIC-0) in µM (parentheses)” value [3] was 0.28 µM (≈ 0.196 µg/mL). The “MIC (MIC-2)” value [4] was 0.5 µg/mL (≈ 0.713 µM), the “MIC (MIC-2) in µM (parentheses)” value [4] was 0.71 µM (≈ 0.498 µg/mL) and the “MIC (MIC-2)” value [5] was 7.8 µg/mL (≈ 11.1 µM). The “MIC (MIC-2) in µM (parentheses)” value [5] was 11.1 µM (≈ 7.78 µg/mL), the “MIC (MIC-2)” value [6] was over 62.5 µg/mL and the “MIC (MIC-2) in µM (parentheses)” value [6] was over 89.3 µM. For the same compound, the “MIC (MIC-2)” value [7] was 31.2 µg/mL (≈ 44.5 µM), the “MIC (MIC-2) in µM (parentheses)” value [7] was 44.5 µM (≈ 31.2 µg/mL) and the MIC ([8]; read-out: MIC (MIC-0)) was 0.24 µg/mL. It also gave an MIC [8, 27] of 0.34 µM, an MIC ([9]; read-out: MIC (MIC-0)) of 0.48 µg/mL and an MIC [9, 27] of 0.68 µM. For the same compound, the “MIC (MIC-2)” value [10] was 15.6 µg/mL (≈ 22.3 µM) and the “MIC (MIC-2) in µM (parentheses)” value [10] was 22.3 µM (≈ 15.6 µg/mL).

With C[C@@H](c1ncncc1F)[C@](O)(Cn1cncn1)c1ccc(F)cc1F [VOR, voriconazole] the MIC ([11]; ATCC90819, read-out: MIC (MIC-2)) was 1.95 µg/mL, the MIC ([11]; ATCC90819, read-out: MIC (MIC-2) in µM (parentheses)) was 5.58 µM and the MIC ([12]; read-out: MIC (MIC-2)) was 0.975 µg/mL. The MIC [12, 28] was 2.79 µM, the MIC ([13]; read-out: MIC (MIC-2)) was 7.8 µg/mL and the MIC [13, 28] was 22.3 µM. The MIC ([14]; ATCC10231, read-out: MIC (MIC-2)) was 7.8 µg/mL, the MIC ([14]; ATCC10231, read-out: MIC (MIC-2) in µM (parentheses)) was 22.3 µM and the MIC ([15]; read-out: MIC (MIC-2)) was 1.95 µg/mL. It also gave an MIC [15, 28] of 5.58 µM, an MIC ([9]; read-out: MIC (MIC-0)) of 0.12 µg/mL and an MIC [9, 27] of 0.34 µM. For the same compound, the MIC [16] was 0.03 to 0.24 µg/mL (≈ 0.0859 to 0.687 µM), the MIC ([17]; read-out: MIC (MIC-2)) was 0.975 µg/mL and the MIC [17, 28] was 2.79 µM. For the same compound, the MIC ([18]; ATCC64124, read-out: MIC (MIC-2)) was over 31.2 µg/mL, the MIC ([18]; ATCC64124, read-out: MIC (MIC-2) in µM (parentheses)) was over 89.3 µM and the MIC ([19]; ATCC38163, read-out: MIC (MIC-0)) was 0.03 µg/mL. It also gave an MIC ([19]; ATCC38163, read-out: MIC (MIC-0) in µM (parentheses)) of 0.09 µM.

In the case of ebsulfur [Compound 2a], the “concentration until which no significant hemolytic activity was shown” value [20] is given as 15.6 µg/mL and 68.6 µM, the “MIC (MIC-0)” value [21] is given as 6.25 µg/mL and the “MIC (MIC-0) in µM (parentheses)” value [21] is given as 27.5 µM. The “MIC values against Candida strains” value ([22]; strains A, B, C, F, G and J (poorly active)) was at least 12.5 µg/mL, the “MIC values against Candida strains” value ([22]; strains D, E, H and I (active)) was 1.56 to 6.25 µg/mL and the “MIC (MIC-0)” value [11, 29] was 3.13 µg/mL. The “MIC (MIC-0) in µM (parentheses)” value [11, 29] was 13.8 µM, the “ROS induction (DCFH-DA fluorescence)” value [23] was “highly fluorescent” and the “MIC (MIC-0)” value [12, 30] was over 12.5 µg/mL. For the same compound, the “MIC (MIC-0) in µM (parentheses)” value [12, 30] was over 55.0 µM, the “MIC (MIC-0)” value [24] was 3.13 µg/mL and the “MIC (MIC-0) in µM (parentheses)” value [24] was 13.8 µM. The time-kill effect ([25]; 1× MIC (1 12.5, 2a 12.5, 3a 0.39, AmB 3.9 µg/mL)) was “fungistatic”, the time-kill effect ([25]; 2× MIC (1 25, 2a 25, 3a 0.78, AmB 7.8 µg/mL)) was “fungicidal” and the fungicidal concentration ([25]; time-kill curves) was 25 µg/mL and 110 µM. For the same compound, the “MIC (MIC-0)” value [13, 31] was over 12.5 µg/mL, the “MIC (MIC-0) in µM (parentheses)” value [13, 31] was over 55.0 µM and the “MIC (MIC-0)” value ([8]; strain K, all compounds) was 6.25 µg/mL. For the same compound, the “MIC (MIC-0) in µM (parentheses)” value ([8]; strain K, all compounds) was 27.5 µM, the “MIC (MIC-0)” value [14, 32] was 12.5 µg/mL and the “MIC (MIC-0) in µM (parentheses)” value [14, 32] was 55.0 µM. For the same compound, the “MIC (MIC-0)” value [15, 33] was 6.25 µg/mL, the “MIC (MIC-0) in µM (parentheses)” value [15, 33] was 27.5 µM and the “MIC (MIC-0)” value ([9]; strain M, all compounds) was 6.25 µg/mL. The “MIC (MIC-0) in µM (parentheses)” value ([9]; strain M, all compounds) was 27.5 µM, the “MIC (MIC-0)” value [17, 34] was 12.5 µg/mL and the “MIC (MIC-0) in µM (parentheses)” value [17, 34] was 55.0 µM. The “MIC (MIC-0)” value [26] was 12.5 µg/mL, the “MIC (MIC-0) in µM (parentheses)” value [26] was 55.0 µM and the “MIC (MIC-0) in µM (parentheses)” value ([18]; strain B, compounds 1–4n and AmB) was over 55.0 µM. The “MIC (MIC-0)” value ([19]; strain L, all compounds) was 6.25 µg/mL and the “MIC (MIC-0) in µM (parentheses)” value ([19]; strain L, all compounds) was 27.5 µM.
